Compound activity: PubChem, several laboratories
EP2 antag: blocks the human prostaglandin E2 receptor EP2 | P43116 | C6 glioma cells expressing human EP2, cAMP TR-FRET; cells stimulated with saturating PGE2 | inhibition, % at 25 µM | actives 0.52% (n = 260,000);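 active means percent inhibition above 40 after rounding to a whole number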;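 further: rat C6 glioma host cells with rolipram phosphodiesterase inhibitor present; the protocol text gives 20 µM as final concentration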
NPY-Y2 PAM-ag: potentiators or agonists of human neuropeptide Y receptor Y2; AID 1359; actives 0.45% (n = 220,000); activation, % at 3.6 µM; cells expressing NPY-Y2, potentiator/agonist read-out; in the data active means activation above about 27%;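 further: cells stimulated with NPY near EC25 plus isoproterenol at EC100; 0% = vehicle plus submaximal agonist and 100% = vehicle plus saturating agonist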
NPY-Y1 antag: NPY-Y1 (human) receptor antagonism; HEK293-CNG Y1 cells, membrane potential fluorescence; NPY at EC95, then isoproterenol; inhibition, % at 3.6 µM; actives 1% (n = 200,000); AID 1040;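 active means inhibition above the campaign mean inhibition of all tested compounds plus 3 SD, cut at about 20% in these data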;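 further: 0% = DMSO wells given NPY plus isoproterenol and 100% = isoproterenol alone without NPY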
Target sequence (P25929 whole entry, looked up): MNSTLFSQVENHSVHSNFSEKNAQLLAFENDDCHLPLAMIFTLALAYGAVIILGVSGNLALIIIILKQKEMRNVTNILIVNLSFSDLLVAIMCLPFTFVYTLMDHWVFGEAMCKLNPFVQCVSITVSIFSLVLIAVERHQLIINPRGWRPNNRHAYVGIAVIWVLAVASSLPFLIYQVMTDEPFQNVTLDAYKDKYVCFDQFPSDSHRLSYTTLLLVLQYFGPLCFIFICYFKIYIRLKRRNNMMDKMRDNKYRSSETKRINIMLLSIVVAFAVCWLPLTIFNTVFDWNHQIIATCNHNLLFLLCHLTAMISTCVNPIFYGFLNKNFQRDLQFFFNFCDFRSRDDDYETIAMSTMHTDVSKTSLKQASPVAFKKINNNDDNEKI
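Material: HEK293 cells co-expressing NPY Y1 receptor and cyclic-nucleotide gated channel. Timing: compound incubation 1 h at room temperature, readout 45 min post-stimulation. Signal: fluorescence, membrane potential probe.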
NPY Y2 blocker: antagonists of human neuropeptide Y receptor Y2 | NPY-Y2 expressing cells, antagonist mode | inhibition, % at 2.7 µM | actives 0.99% (n = 140,000); in the data active means inhibition above about 17%;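 further: 0% = vehicle with agonist challenge and 100% = reference antagonist with challenge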
NPY1 pot ag: human NPY-Y1 potentiation or agonism, primary screen; P25929; NPY-Y1 expressing cells, potentiator/agonist activation; activation, % at 3.6 µM; actives 0.37% (n = 220,000); AID 1304; in the data active means activation above about 33%, passing the limit was not always enough;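 further: cells stimulated with NPY at EC10 then isoproterenol at EC100; 0% = low agonist plus stimulus and 100% = saturating agonist plus stimulus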
EP2 modulator: EP2 receptor (human) modulation | induction, % at 25 µM | EP2-expressing cells, cAMP HTRF FRET, PGE2 co-stimulation | actives 0.83% (n = 260,000) | P43116;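 active means compounds whose cAMP rise, as percent of the full-agonist control response, exceeds 60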;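 further: rat C6 glioma line stably carrying human EP2 under a CMV promoter; the protocol text gives 20 µM as final concentration; 100% = response of wells given 1 µM PGE2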
EP2 confirm: EP2 receptor cAMP induction, counter-screens negative | shares compounds with EP2 modulator | C6 glioma EP2 cells, cAMP HTRF induction; plus low (about EC15) PGE2 agonist | calls only at 20 µM (by protocol) | actives 47% (n = 1,300);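 active means cAMP induction above 50% in the main assay while under 30% in all four parallel counter assays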;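 further: rat C6 glioma cells stably expressing human EP2 receptor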
* marks the source's active call; other numbers are inactive results; i = inactive; x = not tested or not shown; + = active, no number. The list is not random: actives were taken first. Their share in the collection is about 2.8%.

SMILES	EP2 antag	NPY-Y2 PAM-ag	NPY-Y1 antag	NPY Y2 blocker	NPY1 pot ag	EP2 modulator	EP2 confirm
CCOC(=O)c1c(NC(=O)Cn2nnc3ccccc32)sc2c1CCC(C)C2 (configuration not stated)	11	13	8	1	4	50	i
Cc1ccc(C(=O)Nc2sc3c(c2C(N)=O)CCCCC3)c(Cl)c1	20	x	x	x	x	-78	x
CC1=C/C(=C(/c2ccc(O)c(C)c2)c2ccccc2C(=O)O)C=CC1=O	5	x	x	x	x	51	i
CC(=O)O[C@@H]1c2c(ccc3ccc(=O)oc23)OC(C)(C)[C@@H]1OC(=O)CC(C)C	10	x	x	x	x	64*	+
CCC(c1nnnn1C1CCCCC1)N(Cc1cc2cc(C)ccc2[nH]c1=O)C1CCCC1 (configuration not stated)	12	x	x	x	x	28	x
Cc1ccc(Cn2c(=O)n(Cc3ccco3)c(=O)c3ccccc32)cc1	8	1	-3	7	-2	68*	+
CCOC(=O)CSc1ncnc2c1sc1nc(N3CCOCC3)c3c(c12)CCCC3	10	3	3	2	7	75*	+
CCCCNc1nc(-c2ccccc2)c(C(=O)OCC)cc1C#N	6	-25	7	6	-33	65*	+
C#CCN1C(C)=C(C(=O)OC)C(c2cccc([N+](=O)[O-])c2)C(C(=O)OCC)=C1C (configuration not stated)	9	x	x	x	x	52	i
Cc1ccc(-c2cc3nn(-c4ccccc4)c(N)c3c(=O)o2)cc1	21	9	-8	1	5	66*	i
COc1ccc(-n2c(SCCN3CCOCC3)nc3sc(C)c(C)c3c2=O)cc1	12	x	x	x	x	18	x
Cc1ccccc1C(=N)c1ccccc1Cc1cccc2ccccc12	37	x	x	x	x	72*	+
COc1ccc(OC)c(NC(=O)CSc2nnc3c(n2)[nH]c2ccccc23)c1	8	x	x	x	x	-44	x
O=C(NC1CCCC1)C1CC(c2ccccc2O)=NO1 (configuration not stated)	15	x	x	x	x	-18	x
CC(C)(C)C1CCC(OC(=O)c2ccncc2)CC1 (configuration not stated)	-2	-3	0	0	0	84*	i
Cc1nn2c(N3CCN(C(=O)c4ccco4)CC3)cc(C(C)(C)C)nc2c1-c1ccccc1	9	21	4	1	8	78*	+
CCOc1nc(-c2cccc(OC)c2)ccc1-c1noc(C)n1	5	x	x	x	x	43	x
S=C1NCCc2ccc(Cl)cc2C1c1ccccc1 (configuration not stated)	7	13	3	1	22	75*	+
Brc1ccc(-c2ccc(/C=N/Nc3nc(N4CCOCC4)nc(N4CCOCC4)n3)o2)cc1	5	-9	-5	x	-18	67*	+
COc1ccc(OCC(=O)NC(=S)Nc2ccc3c4c(cccc24)CC3)cc1	18	2	-1	12	-12	68*	i
CCOC(=O)c1c(NC(=O)CN2CCN(C(=O)c3ccco3)CC2)sc2c1CCCC2	x	-12	10	5	-40	60	i
CC(/C=C1\SC(=S)N(C(C(=O)O)C(C)C)C1=O)=C\c1ccccc1 (configuration not stated)	10	-11	3	x	-21	61*	+
Cc1cc(C)c2c(NCc3c(F)cccc3F)n[nH]c2n1	6	x	x	x	x	-56	x
COc1ccc(-c2cc(C(F)(F)F)nc(SCC(=O)NCc3ccc(C)cc3)n2)cc1OC	25	x	x	x	x	-21	x
CCn1c2ccc(Cl)cc2c2nc3ccccc3nc21	7	-21	6	0	-29	55	+
SMILES	EP2 antag	NPY-Y2 PAM-ag	NPY-Y1 antag	NPY Y2 blocker	NPY1 pot ag	EP2 modulator	EP2 confirm
Cc1ccccc1NC(=O)CSc1nnc(-c2ccncc2)n1Cc1ccco1	6	x	x	x	x	2	x
COC1CCC(NS(=O)(=O)c2ccc3c(c2)c(=O)n(C)c(=O)n3C)CC1 (configuration not stated)	8	x	x	x	x	-62	x
O=C(O)CCCN1C(=O)/C(=C\c2ccco2)SC1=S	8	-7	0	x	0	74*	+
COC(=O)CSc1ncnc2c1sc1nc(N3CCOCC3)c3c(c12)CCCC3	7	-22	4	-1	-36	41	x
CC(C)Oc1ccc(/C=C(/NC(=O)c2ccccc2)C(=O)NCCC(=O)O)cc1	3	-1	-3	x	4	71*	i
COCC(=O)N(C)c1nnc(-c2cnc(C)cn2)s1	17	10	2	0	-13	71*	i
CCOC(=O)c1c(NC(=O)CSc2nnnn2CC)sc(C)c1C	18	-6	0	3	-7	60	i
CCOC(=O)c1c(NC(=O)CN2CCCCC2)sc(C)c1C	6	1	0	x	7	67*	+
Cc1ccc(C(=O)c2coc3ccc(OCC(=O)O)cc23)cc1	2	-6	5	9	-38	69*	+
FC(F)(F)c1cc(CO[C@H]2CCCN[C@H]2c2ccccc2)cc(C(F)(F)F)c1	14	x	x	x	x	68*	i
CCCSc1ncnc2c1oc1ccccc12	4	-8	0	2	-13	66*	i
COc1cccc(C2C(C(=O)Nc3ccccc3OC)=C(C)NC3=C2C(=O)CC(C)(C)C3)c1 (configuration not stated)	12	x	x	x	x	-9	x
CC(=O)c1sc(-c2ccc(F)cc2)cc1NS(=O)(=O)c1ccc(C)cc1	19	-3	x	x	-12	-12	x
CO/N=C/NC(=O)NOCc1ncc(C(F)(F)F)cc1Cl	-6	0	6	2	5	28	x
CC(=O)Oc1ccc2ccccc2c1C(NC(=O)Cc1ccccc1)c1ccccc1 (configuration not stated)	3	4	2	8	5	65*	i
CCc1ccc(OCc2n[nH]c(=S)n2C(C)CCCC(C)C)cc1 (configuration not stated)	4	-14	9	x	-11	69*	+
CCOc1cccc(/C(O)=C2/C(=O)C(=O)N(CCCN3CCOCC3)C2c2ccco2)c1 (configuration not stated)	10	x	x	x	x	9	x
CCOC(=O)C1=C(N)OC(C)=C(C#N)C1c1ccco1 (configuration not stated)	10	0	-5	5	5	53	i
COC(=O)C(Cc1ccccc1)NC(=O)C12CC3CC(CC(C3)C1)C2 (configuration not stated)	5	5	0	1	12	40	x
COC(=O)c1c(NC(=O)C(C)C)sc(C(=O)Nc2cccc(C(F)(F)F)c2)c1C	8	x	x	x	x	14	x
CC(=O)c1cc(C#N)c(SCc2ccccc2)nc1C	2	-7	4	3	-25	72*	+
Cn1nc(-c2ccccc2)c(-c2nc(-c3cccc(C(F)(F)F)c3)no2)c1Cl	10	10	-4	0	4	51	i
CCOP(=O)(OCC)c1nc(-c2ccc(C)cc2)oc1NCc1ccccc1	10	1	8	9	-20	81*	+
